# Experimental data: ChEMBL document CHEMBL1140187, “Anti-inflammatory cembranoids from the soft corals Sinularia querciformis and Sinularia granosa” (J Nat Prod, 2008)
# Assays:
# [1] = tested on: MCF7; assay: Cytotoxicity against human MCF7 cells by MTT method; assay type: functional; details: MCF7, read-out: ED50
# [2] = tested on: HeLa; assay: Cytotoxicity against human HeLa cells by MTT method; assay type: functional; details: read-out: ED50
# [3] = Cytotoxicity against human Doay cells; assay type: functional, cell-based
# [4] = tested on: HeLa; assay: Cytotoxicity against human HeLa cells; assay type: functional, cell-based
# [5] = tested on: HEp-2; assay: Cytotoxicity against human Hep2 cells by MTT method; assay type: functional; details: HEp-2, read-out: ED50
# [6] = tested on: HEp-2; assay: Cytotoxicity against human Hep2 cells; assay type: functional, cell-based
# [7] = Cytotoxicity against human Doay cells by MTT method; assay type: functional; details: read-out: ED50
# [8] = tested on: RAW264.7; assay: Reduction of LPS-induced COX2 expression in mouse Raw264.7 cells at 10 uM preincubated for 5 mins before LPS challenge relative to control; assay type: functional; design: scale not given: the % may be the effect or the level left
# In short: (§1)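 RAW 264.7 murine macrophages grown in DMEM with 10% heat-inactivated FBS at 37 °C, 5% CO2, plated at 3 × 10^6 cells per 60 mm dish. Compound added 5 min before LPS (0.01 µg/mL), then 16 h incubation. Lysates were analysed by Western blot against iNOS and COX-2 (1:1000), with β-actin as loading control and ECL detection. Band IOD was expressed relative to the LPS-only control; one-way ANOVA with Student-Newman-Keuls test.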
# [9] = tested on: RAW264.7; assay: Reduction of LPS-induced iNOS expression in mouse Raw264.7 cells at 10 uM preincubated for 5 mins before LPS challenge relative to control; assay type: functional; design: scale not given: the % may be the effect or the level left; in short: as §1
# [10] = tested on: MCF7; assay: Cytotoxicity against human MCF7 cells; assay type: functional, cell-based
SMILES,EC50 [1],EC50 [2],IC50 [3],IC50 [4],EC50 [5],IC50 [6],EC50 [7],Activity [8],Activity [9],IC50 [10]
C=C1C(=O)O[C@]2(C)CC[C@@H]1C[C@H](O)[C@@]1(C)CC[C@H](O1)[C@](C)(O)CC[C@H]2O [QUERCIFORMOLIDE D],> 20 µg/mL,> 20 µg/mL,> 20 µg/mL,> 20 µg/mL,> 20 µg/mL,> 20 µg/mL,> 20 µg/mL,,,
C=C1C(=O)O[C@]2(C)CC[C@@H]1C[C@H](O)[C@@]1(C)CC[C@H](O1)[C@](C)(O)CC[C@H]2OC(C)=O [QUERCIFORMOLIDE B],> 20 µg/mL,> 20 µg/mL,> 20 µg/mL,> 20 µg/mL,> 20 µg/mL,> 20 µg/mL,> 20 µg/mL,,,
C=C1C(=O)O[C@]2(C)CC[C@@H]1C[C@H](O)[C@@]1(C)CC[C@H](O1)[C@](C)(O)CCC2=O,> 20 µg/mL,> 20 µg/mL,> 20 µg/mL,> 20 µg/mL,> 20 µg/mL,> 20 µg/mL,> 20 µg/mL,17.4%,,
C=C1C(=O)O[C@]2(C)CC[C@@H]1C[C@H](OC(C)=O)[C@@]1(C)CC[C@H](O1)C(=C)CC[C@H]2OC(C)=O [GRANOSOLIDE B],> 20 µg/mL,> 20 µg/mL,> 20 µg/mL,> 20 µg/mL,> 20 µg/mL,> 20 µg/mL,> 20 µg/mL,,,
C=C1C(=O)O[C@]2(C)CC[C@@H]1C[C@H](O)[C@@]1(C)CC[C@H](O1)C(=C)CC[C@H]2OC(C)=O [GRANOSOLIDE A],> 20 µg/mL,> 20 µg/mL,> 20 µg/mL,> 20 µg/mL,> 20 µg/mL,> 20 µg/mL,> 20 µg/mL,,,
C=C1C(=O)O[C@]2(C)CC[C@@H]1C[C@H](OC(C)=O)[C@@]1(C)CC[C@H](O1)[C@](C)(O)CCC2=O,> 20 µg/mL,> 20 µg/mL,> 20 µg/mL,> 20 µg/mL,> 20 µg/mL,> 20 µg/mL,> 20 µg/mL,14%,20.3%,
C=C1C(=O)O[C@]2(C)CC[C@@H]1C[C@H](OC(C)=O)[C@@]1(C)CC[C@H](O1)[C@](C)(O)CC[C@H]2OC(C)=O [QUERCIFORMOLIDE C],> 20 µg/mL,> 20 µg/mL,> 20 µg/mL,> 20 µg/mL,> 20 µg/mL,> 20 µg/mL,> 20 µg/mL,,23.7%,
C=C1C(=O)O[C@]2(C)CC[C@@H]1C[C@H](O)[C@@]1(C)CC[C@H](OC(C)=O)[C@@](C)(CCC2=O)O1 [QUERCIFORMOLIDE A],> 20 µg/mL,> 20 µg/mL,> 20 µg/mL,> 20 µg/mL,> 20 µg/mL,> 20 µg/mL,> 20 µg/mL,,,> 20 µg/mL
